# Where “and” joins values, the source holds several entries; their conditions need not be identical. Identical values can stand only once.
# Legend:
# GL261 orthotopic glioma = test: Syngeneic orthotopic mouse glioma model GL261/C57bl6, survival with radiation; format: in vivo
# human glioma T98G cells = test: Radiosurvival colony-forming ability; format: cell-based; settings: compared with KU-60019
# In short: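 T98G human glioma cells came from ATCC and grew in DMEM with 10% FBS and penicillin-streptomycin at 37°C, 5% CO2. Cultures were kept no longer than 2 months and tested mycoplasma-negative. Radiosensitization was scored as colony-forming ability after irradiation, with a reference ATM inhibitor run alongside.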
# [1] = test system: ATM targets including p53-S15, KAP1-S824, and ATM auto-phosphorylation at S1981; test: Western blotting of ATM target phosphorylation; format: cell-based; settings: western blot
# In short: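 Mouse GL261 cells were irradiated (5 Gy) or not and exposed to test compound 0.3, 1 or 3 µM, or KU-60019 3 µM as reference ATM inhibitor, or neither. Extracts were western blotted for p-p53 S15 and p-KAP1 S824, with GAPDH or KAP1 as loading controls, using Dylight-800 anti-rabbit and Alexa Fluor-680 anti-mouse secondaries.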
# ATR = ATR (Homo sapiens, UniProt Q13535); test: Kinase selectivity, biochemical PIKK enzyme activity: ATR
# ATR, sequence (Q13535 whole entry): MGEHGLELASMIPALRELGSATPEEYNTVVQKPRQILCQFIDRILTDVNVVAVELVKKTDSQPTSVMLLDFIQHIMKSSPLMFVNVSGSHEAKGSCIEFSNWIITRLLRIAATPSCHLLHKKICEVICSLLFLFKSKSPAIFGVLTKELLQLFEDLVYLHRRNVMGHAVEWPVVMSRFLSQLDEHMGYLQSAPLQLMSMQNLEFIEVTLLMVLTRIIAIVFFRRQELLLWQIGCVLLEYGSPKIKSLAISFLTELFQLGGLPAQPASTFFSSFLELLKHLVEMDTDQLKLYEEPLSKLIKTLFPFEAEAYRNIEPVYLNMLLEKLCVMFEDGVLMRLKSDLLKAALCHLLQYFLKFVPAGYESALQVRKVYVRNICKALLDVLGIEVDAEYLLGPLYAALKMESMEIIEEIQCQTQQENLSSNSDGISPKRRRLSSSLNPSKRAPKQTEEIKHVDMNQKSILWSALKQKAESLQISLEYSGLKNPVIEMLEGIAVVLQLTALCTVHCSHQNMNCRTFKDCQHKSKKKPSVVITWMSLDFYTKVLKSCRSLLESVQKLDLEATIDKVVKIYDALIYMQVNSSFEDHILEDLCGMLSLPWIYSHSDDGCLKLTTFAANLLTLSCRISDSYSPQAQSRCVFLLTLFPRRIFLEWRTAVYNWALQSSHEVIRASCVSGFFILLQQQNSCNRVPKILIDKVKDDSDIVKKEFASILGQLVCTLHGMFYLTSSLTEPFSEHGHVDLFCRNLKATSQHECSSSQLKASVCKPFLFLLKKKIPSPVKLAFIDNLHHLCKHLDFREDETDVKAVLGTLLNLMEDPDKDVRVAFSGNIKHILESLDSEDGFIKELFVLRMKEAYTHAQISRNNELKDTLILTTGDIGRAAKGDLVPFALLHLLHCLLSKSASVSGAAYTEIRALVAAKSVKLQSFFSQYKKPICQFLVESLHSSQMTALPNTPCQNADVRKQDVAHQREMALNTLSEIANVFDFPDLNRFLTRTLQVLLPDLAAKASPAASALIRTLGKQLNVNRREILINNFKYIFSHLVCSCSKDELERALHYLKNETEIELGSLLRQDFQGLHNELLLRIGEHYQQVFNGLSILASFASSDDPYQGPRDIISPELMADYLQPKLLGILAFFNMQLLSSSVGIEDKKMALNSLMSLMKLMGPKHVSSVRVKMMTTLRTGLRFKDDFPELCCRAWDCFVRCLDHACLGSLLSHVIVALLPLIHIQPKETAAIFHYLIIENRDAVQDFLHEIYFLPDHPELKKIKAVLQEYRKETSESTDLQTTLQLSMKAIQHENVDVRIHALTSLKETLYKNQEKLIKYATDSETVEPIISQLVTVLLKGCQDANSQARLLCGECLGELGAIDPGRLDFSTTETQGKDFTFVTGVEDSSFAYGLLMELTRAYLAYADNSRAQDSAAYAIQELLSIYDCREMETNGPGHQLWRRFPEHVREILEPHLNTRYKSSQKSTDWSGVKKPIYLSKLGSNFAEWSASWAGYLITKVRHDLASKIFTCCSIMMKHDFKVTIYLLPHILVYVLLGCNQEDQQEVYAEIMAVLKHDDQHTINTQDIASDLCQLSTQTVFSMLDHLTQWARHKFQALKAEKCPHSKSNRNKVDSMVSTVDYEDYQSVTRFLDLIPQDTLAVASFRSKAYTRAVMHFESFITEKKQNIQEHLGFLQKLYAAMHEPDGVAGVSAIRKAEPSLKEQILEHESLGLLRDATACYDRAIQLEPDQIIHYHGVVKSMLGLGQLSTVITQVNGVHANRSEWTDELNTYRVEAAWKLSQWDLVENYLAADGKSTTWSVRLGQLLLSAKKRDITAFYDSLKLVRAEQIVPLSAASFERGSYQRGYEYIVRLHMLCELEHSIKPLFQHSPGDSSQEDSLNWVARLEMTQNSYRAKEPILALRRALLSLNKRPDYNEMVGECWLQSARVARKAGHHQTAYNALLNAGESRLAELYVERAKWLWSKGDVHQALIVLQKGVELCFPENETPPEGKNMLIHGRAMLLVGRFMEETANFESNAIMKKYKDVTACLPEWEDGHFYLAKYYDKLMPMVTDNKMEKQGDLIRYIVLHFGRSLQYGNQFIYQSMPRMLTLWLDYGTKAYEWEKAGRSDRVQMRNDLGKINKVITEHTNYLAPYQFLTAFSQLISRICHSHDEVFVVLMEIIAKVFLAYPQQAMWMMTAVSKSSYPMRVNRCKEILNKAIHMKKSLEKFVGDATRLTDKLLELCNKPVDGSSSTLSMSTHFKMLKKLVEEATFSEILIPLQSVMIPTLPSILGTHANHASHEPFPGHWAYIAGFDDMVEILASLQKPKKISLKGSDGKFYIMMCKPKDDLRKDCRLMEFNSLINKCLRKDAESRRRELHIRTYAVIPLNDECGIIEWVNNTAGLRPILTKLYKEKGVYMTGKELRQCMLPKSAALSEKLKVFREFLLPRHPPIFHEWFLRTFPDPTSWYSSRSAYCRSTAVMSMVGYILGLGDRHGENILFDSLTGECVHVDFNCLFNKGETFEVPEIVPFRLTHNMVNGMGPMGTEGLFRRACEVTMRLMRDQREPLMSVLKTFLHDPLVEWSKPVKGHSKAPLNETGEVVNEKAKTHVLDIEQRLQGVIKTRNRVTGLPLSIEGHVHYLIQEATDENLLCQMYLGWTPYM
# ATR, sequence (Q8WXE1 whole entry partner): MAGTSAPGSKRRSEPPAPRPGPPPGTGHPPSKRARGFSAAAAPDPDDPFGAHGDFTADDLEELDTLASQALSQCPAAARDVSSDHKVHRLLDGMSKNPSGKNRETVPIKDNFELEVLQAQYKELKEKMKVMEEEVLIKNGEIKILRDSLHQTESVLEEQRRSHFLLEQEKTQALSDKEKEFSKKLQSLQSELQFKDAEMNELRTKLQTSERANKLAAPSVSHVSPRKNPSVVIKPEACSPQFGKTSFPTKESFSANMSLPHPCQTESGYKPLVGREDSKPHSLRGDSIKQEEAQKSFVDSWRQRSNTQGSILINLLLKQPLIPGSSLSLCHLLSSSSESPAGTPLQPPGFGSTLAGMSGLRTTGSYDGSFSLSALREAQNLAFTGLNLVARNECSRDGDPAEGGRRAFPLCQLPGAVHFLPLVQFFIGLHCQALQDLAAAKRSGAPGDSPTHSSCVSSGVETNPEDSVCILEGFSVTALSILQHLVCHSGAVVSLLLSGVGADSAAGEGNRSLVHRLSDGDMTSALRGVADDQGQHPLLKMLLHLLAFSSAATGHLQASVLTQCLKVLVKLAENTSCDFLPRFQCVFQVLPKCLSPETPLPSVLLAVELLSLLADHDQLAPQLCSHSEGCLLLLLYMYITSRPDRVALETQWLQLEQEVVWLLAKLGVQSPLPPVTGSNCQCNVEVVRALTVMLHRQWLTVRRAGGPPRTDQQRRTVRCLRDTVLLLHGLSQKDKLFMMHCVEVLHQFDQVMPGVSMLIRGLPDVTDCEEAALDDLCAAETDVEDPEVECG
# U87/shp53 cells [2] = test: Radiosensitization of U87/shp53 versus parental U87/puro cells; format: cell-based, human; settings: AZ32 3 µM
# U87/shp53 cells [3] = test: Live cell imaging of aberrant mitoses in U87/shp53 versus parental cells; format: cell-based, human; settings: AZ32 3 µM, 5 Gy, time-lapse 16 hrs
# In short: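 U87 cells expressing H2B-mCherry and EGFP-Centrin2 were transduced with shp53 pLKO.1 puro or pBabe-puro, puromycin-selected and FACS-sorted mCherry+/EGFP+. They were grown 48–72 hr on glass-bottom dishes, given test compound 3 µM before 5 Gy, then imaged by spinning-disk confocal every 7 min from 2 hr post-IR for 16 hr. Aberrant mitoses were scored visually from chromatin and/or centrosome morphology.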
# mouse GL261 glioma cells = test: Mitotic catastrophe triple staining; format: cell-based; settings: 24 hr
# In short: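 GL261 cells on chamber slides (DMEM, 10% FBS, 37°C, 5% CO2) were treated with test compound 3 µM and/or 2 Gy, or left untreated. Fixed at 24 hr and immunostained for γ-H2AX, p-(S10)-histone H3 and cleaved caspase 3, with DAPI counterstain; confocal imaging. Triple-positive cells were counted as mitotic catastrophe and expressed as a fraction of all cells.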
# [4] = test system: intracranial NCI-H2228 (BM) tumors; test: NCI-H2228 non-small cell lung cancer brain metastasis model, survival; format: in vivo, mouse; settings: nude mice, AZ32 50 mg/kg BID
# In short: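 Luciferase-expressing NCI-H2228 lung cancer cells, grown in DMEM with 10% FBS, were implanted in the brains of nude mice. Mice were randomized to vehicle, radiation alone, test compound 50 mg/kg BID alone, or test compound plus radiation. Tumours were tracked by bioluminescence imaging and survival was followed.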
# [5] = Tolerability of AZ32 plus head irradiation in mice; format: in vivo; settings: C57bl6 mice, AZ32 and 2×5 Gy conformal SARRP
# [6] = Mouse oral exposure: plasma and brain; format: in vivo; settings: from Kpuu of Table 1
# [7] = test system: pp53 (S15), pKAP1 (S824) in mouse glioma GL261 cells; test: Western blotting of DDR in GL261 cells; format: cell-based; settings: 5 Gy, AZ32 0.3, 1 or 3 µM
# In short: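 Mouse GL261 glioma cells, grown in DMEM with 10% FBS, got 5 Gy or no irradiation plus test compound (0.3, 1 or 3 µM), reference ATM inhibitor (3 µM) or neither. Extracts were western blotted for p-p53 Ser15 and p-KAP1 Ser824, with GAPDH or KAP1 as loading controls. Detection used Dylight-800 anti-rabbit and Alexa Fluor-680 anti-mouse secondaries.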
# pS1981ATM = pS1981ATM (Homo sapiens, UniProt Q13315); test: ATM cell assay; format: cell-based; settings: read-out: pS1981ATM IC50 (ATM cell IC50)
# [8] = test system: human HCT116 colon carcinoma cells; test: CFA radiosurvival of isogenic HCT116 cells; format: cell-based; settings: HCT116 p53+/+ cells versus mutant p53 cells
# [9] = test system: human glioma cell lines LN18, U1242, T98G, DBTRG, U87MG; test: Radiosurvival of human glioma cell line panel with AZ32; format: cell-based; settings: LN18, U1242, T98G (mutant p53), U87MG (wild-type p53)
# mouse GL261 cells = test: Radiosurvival colony-forming assay, GL261; format: cell-based; settings: AZ32 3 µM, 2 and 4 Gy
# In short: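 Clonogenic radiosurvival in mouse GL261 cells grown in DMEM with 10% FBS. Cells were diluted and plated, exposed to test compound 3 µM or not, and irradiated at 0, 2 or 4 Gy. After about 2 weeks, colonies were stained with crystal violet and those of more than 50 cells were counted.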
# Cell permeability = format: in vitro ADME
# [10] = test system: human HCT116 colon carcinoma cells; test: Aberrant mitoses in isogenic HCT116 cells; format: cell-based; settings: HCT116 p53−/− cells
structure (smiles),measurement,setting,value
"C[C@@H]1CN(CC(=O)Nc2ccc3c(c2)Cc2cccc(-c4cc(=O)cc(N5CCOCC5)o4)c2S3)C[C@H](C)O1 [KU-60019, reference compound]",Radiosensitization of GL261 tumors,GL261 orthotopic glioma; administered intra-tumorally by CED immediately prior to radiation,radiosensitized by KU-60019 (p = 0.0001)
"COCc1ccc(-c2ccc3ncc(C(N)=O)c(N[C@H](C)C4CCOCC4)c3c2)cn1 [AZ31, 6-[6-(methoxymethyl)-3-pyridinyl]-4-([(1R)-1-(tetrahydro-2H-pyran-4-yl)ethyl]amino)-3-quinolinecarboxamide]",Radiosensitization of GL261 tumors,"GL261 orthotopic glioma; administered orally, prolonged low radiation dose treatment schedule",unable to significantly radiosensitize tumors
same,Radiosensitization by colony-forming ability,human glioma T98G cells,radiosensitized cells to a similar extent as KU-60019
same,Block of phosphorylation of ATM targets,"[1]; p53-S15, KAP1-S824, ATM S1981",effectively blocked phosphorylation
same,Potency compared to KU-60019 in blocking ATM target phosphorylation,[1]; lanes 2–6,at least 10 fold
CNC(=O)c1ccc(-c2cnc3cnc(-c4ccccc4)cn23)cc1 [AZ32],Selectivity over ATR,ATR,adequate selectivity over ATR
same,Sensitivity of U87/shp53 cells to AZ32 radiosensitization relative to parental cells,U87/shp53 cells [2],2–4 fold
same,Aberrant mitoses in shp53 cells relative to parental cells,U87/shp53 cells [3],4.2 fold and ~ 4 fold
same,Triple+ cells (mitotic catastrophe) of all cells,mouse GL261 glioma cells; AZ32 3 µM and radiation 2 Gy,4%
same,Mitotic catastrophe in AZ32+IR over IR alone,"mouse GL261 glioma cells; AZ32 3 µM, 2 Gy",4 fold
same,"Survival of mice, AZ32 in combination with radiation",[4],survived much longer than mice in the radiation alone or AZ32 alone groups
same,Radiation toxicity,[5],did not notice any radiation toxicity
same,Enhancement of BBB penetration over AZ31,[6],8.7 fold
same,Block of phosphorylation of p53 and KAP-1 after radiation,[7],blocked the phosphorylation of p53 and KAP-1 after radiation
same,IC50,pS1981ATM,310 nM
same,Survival versus radiation alone,"GL261 orthotopic glioma; AZ32 200 mg/kg p.o. QD, whole-head 137-Cs irradiation 4×2.5 Gy",significantly (p = 0.019) prolonged the survival
same,Sensitivity to AZ32 and radiation by CFA,[8],more sensitive to AZ32 and radiation compared to mutant p53 cells
same,Radiosensitization of human glioma cell line panel,[9],all radiosensitized in vitro
same,Radiosensitization in radiosurvival colony-forming assay,mouse GL261 cells,became more radiosensitive
same,Cell permeability,Cell permeability,high cell permeability
same,Aberrant mitoses and polyploidy cells on addition of AZ32 before IR,[10],almost a doubling of aberrant mitoses and polyploidy cells
